Reference: ChEMBL document CHEMBL1141703, “Synthesis and in vitro evaluation of imidazopyridazines as novel inhibitors of the malarial kinase PfPK7” (Bioorg Med Chem Lett, 2008)
Active and inactive are the calls of the source. No cut-off for these calls is given here.

Test system: not listed separately
Experiment: Selectivity index, ratio of IC50 for human KB cells to IC50 for Plasmodium falciparum 3D7
Format: toxicity, cell-based
Conditions: read-out: Ratio IC50
How it was run: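 Ratio of the human KB cell cytotoxicity IC50 to the P. falciparum 3D7 IC50. 3D7 is a drug-sensitive laboratory clone of the NF54 isolate. Parasite IC50 (μM) came from a 3H-hypoxanthine incorporation assay run with chloroquine as the standard.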

Point of comparison: `N#Cc1ccc(-c2cnc3ccc(NCC4CC4)nn23)cc1`, selectivity ratio 2.96. Against it:
- CC(C)[C@@H](CO)Nc1ccc2ncc(-c3ccc(C(N)=O)cc3)n2n1 — higher, 5.27
- CC(C)[C@@H](CO)Nc1ccc2ncc(-c3ccc(C#N)cc3)n2n1 — higher, 20.1
- C[C@@H](CO)Nc1ccc2ncc(-c3ccc(C#N)cc3)n2n1 — higher, 4.03
- COC[C@H](C)Nc1ccc2ncc(-c3ccc(C#N)cc3)n2n1 — higher, 4.25
- N#Cc1ccc(-c2cnc3ccc(N[C@H]4CC[C@H](O)CC4)nn23)cc1 — higher, 23.3

Molecular target: T1, Putative uncharacterized protein pk7 (Plasmodium falciparum) (UniProt O96214)
T1 sequence (whole entry): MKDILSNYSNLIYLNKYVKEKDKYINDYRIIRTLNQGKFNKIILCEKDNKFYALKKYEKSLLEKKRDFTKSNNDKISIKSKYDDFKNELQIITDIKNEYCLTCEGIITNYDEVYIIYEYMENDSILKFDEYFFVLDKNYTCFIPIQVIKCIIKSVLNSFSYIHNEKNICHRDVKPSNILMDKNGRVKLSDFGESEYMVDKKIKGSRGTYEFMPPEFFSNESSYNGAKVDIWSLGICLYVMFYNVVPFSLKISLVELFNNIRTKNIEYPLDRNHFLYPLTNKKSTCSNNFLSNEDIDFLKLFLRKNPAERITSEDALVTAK
Experiment: (§1) Inhibition of Plasmodium falciparum PK7
Conditions: not given

For `CC(C)[C@@H](N)c1cccc(N2CCOCC2)c1`, the Activity was “inactive”.

Molecular target: T2, Putative uncharacterized protein pk7 (Plasmodium falciparum, UniProt O96214)
T2 sequence (O96214 whole entry): T1 sequence (whole entry)
Experiment: as §1
Conditions: not given

Point of comparison: `N#Cc1ccc(-c2cnc3ccc(NCc4ccc(N5CCOCC5)cc4)nn23)cc1`, IC50 8 µM. Against it:
- CN(Cc1ccc(F)cc1)c1ccc2ncc(-c3ccc(CN4CCC(O)CC4)cc3)n2n1 — 13-fold higher, 103 µM
- CC(C)[C@@H](CO)Nc1ccc2ncc(-c3ccc(C(N)=O)cc3)n2n1 — 10-fold lower, 0.77 µM
- CC(C)[C@@H](CO)Nc1ccc2ncc(-c3ccc(CC(=O)O)cc3)n2n1 — 14-fold higher, 111 µM
- CC(C)[C@@H](CO)Nc1ccc2ncc(-c3ccc(N)cc3)n2n1 — 4.2-fold higher, 34 µM
- N#Cc1ccc(-c2cnc3ccc(NCCO)nn23)cc1 — 8-fold lower, 1 µM
- N#Cc1ccc(-c2cnc3ccc(NCc4cccnc4)nn23)cc1 — 9.9-fold lower, 0.81 µM
- COCCNc1ccc2ncc(-c3ccc(C#N)cc3)n2n1 — 5.7-fold lower, 1.4 µM
- CC(C)[C@@H](CO)Nc1ccc2ncc(-c3ccc(C#N)cc3)n2n1 — 29-fold lower, 0.28 µM
- C[C@@H](CO)Nc1ccc2ncc(-c3ccc(C#N)cc3)n2n1 — 18-fold lower, 0.44 µM
- CN(Cc1ccc(F)cc1)c1ccc2ncc(-c3ccc(C(N)=O)cc3)n2n1 — 7.3-fold lower, 1.1 µM
- COC[C@H](C)Nc1ccc2ncc(-c3ccc(C#N)cc3)n2n1 — 9.8-fold lower, 0.82 µM
- CC(C)[C@@H](CO)Nc1ccc2ncc(-c3ccc(CN)cc3)n2n1 — 13-fold higher, 104 µM
- CN(Cc1cccnc1)c1ccc2ncc(-c3ccc(C#N)cc3)n2n1 — 6.3-fold lower, 1.26 µM
- CN(Cc1ccc(F)cc1)c1ccc2ncc(-c3ccc(C#N)cc3)n2n1 — 7.5-fold lower, 1.07 µM
- N#Cc1ccc(-c2cnc3ccc(N[C@H]4CC[C@H](O)CC4)nn23)cc1 — 62-fold lower, 0.13 µM
- C[C@H](N)c1cccc(N2CCOCC2)c1 — 3.1-fold higher, 25 µM
- C[C@@H](N)c1cccc(N2CCOCC2)c1 — 1.7-fold lower, 4.8 µM
- N#Cc1ccc(-c2cnc3ccc(NC4CCCNC4)nn23)cc1 (racemic) — 3.8-fold lower, 2.1 µM
- CC(C)[C@@H](CO)Nc1ccc2ncc(-c3ccc(CO)cc3)n2n1 — within 1.5-fold, 7.4 µM
- N#Cc1ccc(-c2cnc3ccc(NCC4CCCO4)nn23)cc1 (stereo not given) — 11-fold lower, 0.75 µM
- COc1ccc(-c2cnc3ccc(NCc4cccnc4)nn23)cc1 — within 1.5-fold, 11.6 µM
- CN(Cc1ccc(F)cc1)c1ccc2ncc(-c3ccc(Cn4ccnc4)cc3)n2n1 — 7-fold higher, 56 µM
- CN(Cc1ccc(F)cc1)c1ccc2ncc(-c3ccc(CNCO)cc3)n2n1 — 4.2-fold higher, 34 µM
- CN(Cc1ccc(F)cc1)c1ccc2ncc(-c3ccc(N)cc3)n2n1 — 5.2-fold higher, 42 µM
- N#Cc1ccc(-c2cnc3ccc(NCC4CC4)nn23)cc1 — 14-fold lower, 0.58 µM
- CN(Cc1ccc(F)cc1)c1ccc2ncc(-c3ccc(CO)cc3)n2n1 — 2.6-fold higher, 21 µM
- CC(C)[C@@H](CO)Nc1ccc2ncc(-c3ccc(CC#N)cc3)n2n1 — 3.1-fold higher, 25 µM
- N#Cc1ccc(-c2cnc3ccc(N[C@H]4CCC[C@H](O)C4)nn23)cc1 (racemic) — 31-fold lower, 0.26 µM
- N#Cc1ccc(-c2cnc3ccc(N[C@H]4CCCC[C@@H]4O)nn23)cc1 (racemic) — 36-fold lower, 0.22 µM
- C[C@H](CO)Nc1ccc2ncc(-c3ccc(C#N)cc3)n2n1 — 8-fold lower, 1 µM
- c1cncc(CNc2ccc3ncc(-c4ccncc4)n3n2)c1 — within 1.5-fold, 7.9 µM
- CC(C)[C@H](N)c1cccc(N2CCOCC2)c1 — 5.4-fold higher, 43 µM
- N#Cc1ccc(-c2cnc3ccc(NC4CCCCC4)nn23)cc1 — 24-fold lower, 0.34 µM

Test system: Plasmodium falciparum
Experiment: Antimalarial activity against chloroquine-sensitive Plasmodium falciparum 3D7 by [3H]hypoxanthine uptake
Format: functional, organism-based
Conditions: not given
How it was run: (§2)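 P. falciparum blood-stage growth measured by ³H-hypoxanthine incorporation, with chloroquine as the reference standard. Strains: 3D7, a drug-sensitive laboratory clone of the NF54 isolate, and K1 (Thailand), which is resistant to chloroquine, pyrimethamine and cycloguanil. Values are IC50 in μM.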

Point of comparison: `CC(C)[C@@H](CO)Nc1ccc2ncc(-c3ccc(C(N)=O)cc3)n2n1`, IC50 2.46 µM. Against it:
- CC(C)[C@@H](CO)Nc1ccc2ncc(-c3ccc(C#N)cc3)n2n1 — within 1.5-fold, 2.6 µM
- C[C@@H](CO)Nc1ccc2ncc(-c3ccc(C#N)cc3)n2n1 — 2.1-fold higher, 5.26 µM
- COC[C@H](C)Nc1ccc2ncc(-c3ccc(C#N)cc3)n2n1 — 2.5-fold higher, 6.06 µM
- N#Cc1ccc(-c2cnc3ccc(N[C@H]4CC[C@H](O)CC4)nn23)cc1 — 2.4-fold lower, 1.03 µM
- N#Cc1ccc(-c2cnc3ccc(NCC4CC4)nn23)cc1 — 2.9-fold higher, 7.15 µM

Test system: Plasmodium falciparum
Experiment: Antimalarial activity against multidrug-resistant Plasmodium falciparum K1 by [3H]hypoxanthine uptake
Format: functional, organism-based
Conditions: not given
How it was run: as §2

Point of comparison: `CC(C)[C@@H](CO)Nc1ccc2ncc(-c3ccc(C#N)cc3)n2n1`, IC50 6.86 µM. Against it:
- CC(C)[C@@H](CO)Nc1ccc2ncc(-c3ccc(C(N)=O)cc3)n2n1 — 1.8-fold lower, 3.89 µM
- C[C@@H](CO)Nc1ccc2ncc(-c3ccc(C#N)cc3)n2n1 — within 1.5-fold, 9.93 µM
- COC[C@H](C)Nc1ccc2ncc(-c3ccc(C#N)cc3)n2n1 — 1.5-fold higher, 10.5 µM
- N#Cc1ccc(-c2cnc3ccc(N[C@H]4CC[C@H](O)CC4)nn23)cc1 — 2.6-fold lower, 2.65 µM
- N#Cc1ccc(-c2cnc3ccc(NCC4CC4)nn23)cc1 — 1.9-fold higher, 12.7 µM

Test system: KB
Experiment: Cytotoxicity against human KB cells
Format: cell-based
Conditions: not given

Point of comparison: `N#Cc1ccc(-c2cnc3ccc(N[C@H]4CC[C@H](O)CC4)nn23)cc1`, IC50 24 µM. Against it:
- CC(C)[C@@H](CO)Nc1ccc2ncc(-c3ccc(C(N)=O)cc3)n2n1 — 1.8-fold lower, 13 µM
- CC(C)[C@@H](CO)Nc1ccc2ncc(-c3ccc(C#N)cc3)n2n1 — 2.2-fold higher, 52.2 µM
- C[C@@H](CO)Nc1ccc2ncc(-c3ccc(C#N)cc3)n2n1 — within 1.5-fold, 21.2 µM
- COC[C@H](C)Nc1ccc2ncc(-c3ccc(C#N)cc3)n2n1 — within 1.5-fold, 25.8 µM
- N#Cc1ccc(-c2cnc3ccc(NCC4CC4)nn23)cc1 — within 1.5-fold, 21.2 µM
- CCN(CC)CCCC(C)Nc1ccnc2cc(Cl)ccc12 (stereo not given) [CHLOROQUINE] — 4.1-fold higher, 97.5 µM
